Data from ChEMBL document CHEMBL4229498 (Bioorg Med Chem, 2018).

How the values were obtained:
[1] = Drug transport across apical to basolateral side in MDCK cells expressing MDR1 at 10 uM after 1 hr by mass spectrometer; assay type: ADME, cell-based, Canis lupus familiaris; settings: dog
Outline: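 MDCK-mdr1 cells (human MDR1-transfected) were grown 4 days to confluence on Transwell-type filters in DMEM/F12 with 10% FBS and antibiotics. Compound was added apically at 10 µM in HBSS with 25 mM D-glucose, HEPES-buffered to pH 7.4, and incubated 1 h at 37 °C. Apical and basal samples were collected, and results are given as % transported apical to basal.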

[2] = target: T1, Cannabinoid receptor 1 (Homo sapiens, UniProt P21554); assay: Displacement of [3H]-CP55940 from human CB1 receptor expressed in CHO cell membranes after 1 hr by liquid scintillation spectrometry
T1 sequence (P21554 whole entry): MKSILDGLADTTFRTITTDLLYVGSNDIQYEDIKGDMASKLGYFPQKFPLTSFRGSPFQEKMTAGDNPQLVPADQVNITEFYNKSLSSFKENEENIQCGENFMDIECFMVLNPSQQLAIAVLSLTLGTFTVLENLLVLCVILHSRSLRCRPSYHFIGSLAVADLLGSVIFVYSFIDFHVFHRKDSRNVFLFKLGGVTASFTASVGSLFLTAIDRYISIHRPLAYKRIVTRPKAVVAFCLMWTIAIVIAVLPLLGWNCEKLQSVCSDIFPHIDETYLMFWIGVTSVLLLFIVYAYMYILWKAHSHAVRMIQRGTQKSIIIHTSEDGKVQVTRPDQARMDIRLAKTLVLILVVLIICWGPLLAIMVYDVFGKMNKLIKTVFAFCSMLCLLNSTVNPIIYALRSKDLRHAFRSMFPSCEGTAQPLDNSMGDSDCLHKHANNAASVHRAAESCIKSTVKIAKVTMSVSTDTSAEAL

[3] = target: T1, Cannabinoid receptor 1; settings: HEK293
[4] = target: Cannabinoid receptor 2 (Homo sapiens, UniProt P34972); assay: Displacement of [3H]-CP55940 from human CB2 receptor expressed in CHO cell membranes after 1 hr by liquid scintillation spectrometry
Sequence of Cannabinoid receptor 2 (P34972 whole entry): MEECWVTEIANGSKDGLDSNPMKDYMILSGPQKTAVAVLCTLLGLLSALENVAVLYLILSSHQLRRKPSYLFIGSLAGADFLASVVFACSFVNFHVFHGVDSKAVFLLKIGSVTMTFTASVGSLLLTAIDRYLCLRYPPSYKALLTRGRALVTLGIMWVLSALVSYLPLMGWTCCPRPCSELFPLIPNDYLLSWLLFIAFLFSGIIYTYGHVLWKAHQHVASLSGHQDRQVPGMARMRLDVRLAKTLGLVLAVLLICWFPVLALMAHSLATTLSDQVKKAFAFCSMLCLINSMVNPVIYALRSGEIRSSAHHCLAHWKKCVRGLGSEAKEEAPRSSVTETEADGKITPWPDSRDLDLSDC

[5] = Tmax in C57BL6 mouse plasma at […], po administered in cassette format; assay type: ADME, organism-based
[6] = Ratio of drug level in brain to plasma in C57BL6 mouse at […], po administered in cassette format; assay type: ADME, organism-based
[7] = Cmax in C57BL6 mouse plasma at […], po administered in cassette format; assay type: ADME, organism-based; parameters: dose 2.5 mg/kg, route oral
[8] = Half life in C57BL6 mouse at […], po administered in cassette format; assay type: ADME, organism-based; settings: in vivo
[9] = target: T1, Cannabinoid receptor 1; assay type: functional, cell-based, HEK293

Structure (SMILES) | Drug transport [1] | Ki [2] | Ki [4] | other results
CCCCS(=O)(=O)N1CCN(c2ncnc3c2nc(-c2ccccc2Cl)n3-c2ccc(Cl)cc2)CC1 | 5% |  |  | 
O=C(OCC1CCC1)N1CCN(c2ncnc3c2nc(-c2ccccc2Cl)n3-c2ccc(Cl)cc2)CC1 | 0% | 0.003 µM | 4.6 µM | Ke [3]: 12 nM
CC(C)CS(=O)(=O)N1CCN(c2ncnc3c2nc(-c2ccccc2Cl)n3-c2ccc(Cl)cc2)CC1 | 0% |  | 2.8 µM | 
O=C(Nc1ccccn1)N1CCN(c2ncnc3c2nc(-c2ccccc2Cl)n3-c2ccc(Cl)cc2)CC1 | 1.2% |  |  | 
O=S(=O)(CC1CCOCC1)N1CCN(c2ncnc3c2nc(-c2ccccc2Cl)n3-c2ccc(Cl)cc2)CC1 | 9% | 0.003 µM | 3 µM | 
O=C(C1CCSCC1)N1CCN(c2ncnc3c2nc(-c2ccccc2Cl)n3-c2ccc(Cl)cc2)CC1 |  |  | 0.53 µM | 
N=C(Nc1ccc(F)cc1)N1CCN(c2ncnc3c2nc(-c2ccccc2Cl)n3-c2ccc(Cl)cc2)CC1 | 0.4% |  |  | 
O=C(N1CCN(c2ncnc3c2nc(-c2ccccc2Cl)n3-c2ccc(Cl)cc2)CC1)C(F)(F)F |  |  | 0.13 µM | 
O=C(Nc1ccccc1)N1CCN(c2ncnc3c2nc(-c2ccccc2Cl)n3-c2ccc(Cl)cc2)CC1 | 1% |  |  | 
CC(C(=O)N1CCN(c2ncnc3c2nc(-c2ccccc2Cl)n3-c2ccc(Cl)cc2)CC1)c1ccccc1 (stereo not given) |  | 0.003 µM | 0.56 µM | 
CC(C)(C)CC(=O)N1CCN(c2ncnc3c2nc(-c2ccccc2Cl)n3-c2ccc(Cl)cc2)CC1 |  | 0.002 µM | 5 µM | 
CS(=O)(=O)N1CCN(c2ncnc3c2nc(-c2ccccc2Cl)n3-c2ccc(Cl)cc2)CC1 | 14% | 0.024 µM | 1.7 µM | 
O=S(=O)(C1CC1)N1CCN(c2ncnc3c2nc(-c2ccccc2Cl)n3-c2ccc(Cl)cc2)CC1 | 4% | 0.005 µM |  | 
O=C(CC1CCOC1)N1CCN(c2ncnc3c2nc(-c2ccccc2Cl)n3-c2ccc(Cl)cc2)CC1 (stereo not given) |  | 0.008 µM | 3 µM | 
O=S(=O)(CCC(F)(F)F)N1CCN(c2ncnc3c2nc(-c2ccccc2Cl)n3-c2ccc(Cl)cc2)CC1 |  | 0.0012 µM | 0.5 µM | 
CCCCC(=O)N1CCN(c2ncnc3c2nc(-c2ccccc2Cl)n3-c2ccc(Cl)cc2)CC1 | 0% | 0.006 µM |  | 
O=C(Nc1ccc(F)c(F)c1)N1CCN(c2ncnc3c2nc(-c2ccccc2Cl)n3-c2ccc(Cl)cc2)CC1 | 0% |  |  | 

Structure (SMILES) | Drug transport [1] | Ki [2] | Ki [4] | other results
CCCS(=O)(=O)N1CCN(c2ncnc3c2nc(-c2ccccc2Cl)n3-c2ccc(Cl)cc2)CC1 | 6% |  |  | 
O=C(Nc1ccc(F)cc1)N1CCN(c2ncnc3c2nc(-c2ccccc2Cl)n3-c2ccc(Cl)cc2)CC1 | 0% |  |  | 
O=C(CN1CCCCC1)N1CCN(c2ncnc3c2nc(-c2ccccc2Cl)n3-c2ccc(Cl)cc2)CC1 | 5% | 0.021 µM | 5 µM | 
O=C(N1CCCC1)N1CCN(c2ncnc3c2nc(-c2ccccc2Cl)n3-c2ccc(Cl)cc2)CC1 |  | 0.013 µM |  | 
O=C(NC1CCCC1)N1CCN(c2ncnc3c2nc(-c2ccccc2Cl)n3-c2ccc(Cl)cc2)CC1 | 3% |  |  | 
CCS(=O)(=O)N1CCN(c2ncnc3c2nc(-c2ccccc2Cl)n3-c2ccc(Cl)cc2)CC1 | 18% | 0.003 µM |  | 
O=C(Nc1ccc(F)cc1F)N1CCN(c2ncnc3c2nc(-c2ccccc2Cl)n3-c2ccc(Cl)cc2)CC1 | 1.4% | 0.005 µM |  | 
O=S(=O)(CC1CCCCC1)N1CCN(c2ncnc3c2nc(-c2ccccc2Cl)n3-c2ccc(Cl)cc2)CC1 |  | 0.0017 µM | 0.091 µM | 
O=C(Nc1ccc(OC(F)F)nc1)N1CCN(c2ncnc3c2nc(-c2ccccc2Cl)n3-c2ccc(Cl)cc2)CC1 | 1.1% |  | > 10 µM | Tmax [5]: 4 h; BPR [6]: 0.18; Cmax [7]: 0.5 µg/mL; half-life [8]: 6.1 h; EC50 [9]: 0.59 µM
CCOCC(=O)N1CCN(c2ncnc3c2nc(-c2ccccc2Cl)n3-c2ccc(Cl)cc2)CC1 |  | 0.011 µM | > 10 µM | 
O=C(C1COc2ccccc2O1)N1CCN(c2ncnc3c2nc(-c2ccccc2Cl)n3-c2ccc(Cl)cc2)CC1 (stereo not given) | 0% | 0.005 µM |  | 
O=C(OC1CCC1)N1CCN(c2ncnc3c2nc(-c2ccccc2Cl)n3-c2ccc(Cl)cc2)CC1 |  | 0.003 µM | 3.4 µM | 
O=C(Nc1ccccc1F)N1CCN(c2ncnc3c2nc(-c2ccccc2Cl)n3-c2ccc(Cl)cc2)CC1 | 5% |  |  | 
CC(C)S(=O)(=O)N1CCN(c2ncnc3c2nc(-c2ccccc2Cl)n3-c2ccc(Cl)cc2)CC1 | 11% |  |  | 
O=C(NS(=O)(=O)c1ccccc1F)N1CCN(c2ncnc3c2nc(-c2ccccc2Cl)n3-c2ccc(Cl)cc2)CC1 |  | 0.25 µM |  | 
CC(C)(C)OC(=O)N1CCN(c2ncnc3c2nc(-c2ccccc2Cl)n3-c2ccc(Cl)cc2)CC1 | 3% | 0.005 µM | 3.4 µM | 
O=C(CC1CCCC1)N1CCN(c2ncnc3c2nc(-c2ccccc2Cl)n3-c2ccc(Cl)cc2)CC1 |  | 0.0004 µM | > 10 µM | 
